Source: ChEMBL document CHEMBL4330127, “Discovery of Novel Pyruvate Dehydrogenase Kinase 4 Inhibitors for Potential Oral Treatment of Metabolic Diseases” (J Med Chem, 2019)
Active and inactive are the calls of the source. The rule behind the calls is not given here.

What was measured:
[1] = system: Mast cell; experiment: Inhibition of degranulation in IgE-labeled bone marrow-derived mast cells (unknown origin) assessed as reduction in beta-hexosaminidase release by measuring absorbance at 20 uM preincubated for 1 hr followed by HSA stimulation and measured after 15 mins (reference value: 0.26 +/- 0.025); assay type: functional
[2] = target: [Pyruvate dehydrogenase (acetyl-transferring)] kinase isozyme 4, mitochondrial (Homo sapiens, UniProt Q16654); experiment: Inhibition of PDK4 in HEK293T cells assessed as reduction in PDHE1alpha phosphorylation at Ser-232 residue by measuring phosphorylated PDHE1alpha level at 10 uM after 24 hrs by Western blot analysis; assay type: cell-based
Sequence of [Pyruvate dehydrogenase (acetyl-transferring)] kinase isozyme 4, mitochondrial (Q16654 whole entry, looked up): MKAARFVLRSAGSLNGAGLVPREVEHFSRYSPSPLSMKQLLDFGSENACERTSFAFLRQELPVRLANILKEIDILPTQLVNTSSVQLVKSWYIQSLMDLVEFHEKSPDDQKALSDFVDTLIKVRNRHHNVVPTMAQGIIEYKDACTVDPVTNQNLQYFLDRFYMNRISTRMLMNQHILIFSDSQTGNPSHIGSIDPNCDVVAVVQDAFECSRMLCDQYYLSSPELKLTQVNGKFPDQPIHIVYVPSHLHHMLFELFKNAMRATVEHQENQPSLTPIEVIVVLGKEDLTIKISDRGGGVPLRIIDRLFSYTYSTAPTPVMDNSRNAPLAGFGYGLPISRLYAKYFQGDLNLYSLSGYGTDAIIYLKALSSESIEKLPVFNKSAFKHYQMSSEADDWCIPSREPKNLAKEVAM
Summary of the method: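 HEK293T cells grown in high-glucose DMEM with 10% FBS at 37 °C, 5% CO2. Medium renewed after 24 h, then cells exposed to compound for 24 h and lysed. 20 μg protein per lane Western blotted with antibodies to phospho-PDHE1α Ser232, Ser293 and Ser300 and to total PDHE1α. Band intensity quantified relative to control; triplicate.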

[3] = system: HCT-116; experiment: Induction of apoptosis in human HCT116 cells assessed as early apoptotic cells at 25 uM after 24 hrs in presence of oxaliplatin by Annexin V/propidium iodide staining based flow cytometry (reference value: 7.31%); assay type: functional
[4] = system: HCT-116; experiment: Induction of apoptosis in human HCT116 cells assessed as live cells at 25 uM after 24 hrs in presence of oxaliplatin by Annexin V/propidium iodide staining based flow cytometry (reference value: 57.3%); assay type: functional
[5] = system: RKO; experiment: Cell cycle arrest in human RKO cells assessed as accumulation at G1/G0 phase at 10 uM after 24 hrs propidium iodide staining based flow cytometry (reference value: 39.9%); assay type: functional
Summary of the method: (§1)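 HCT116 and RKO cells were treated with compound alone or with oxaliplatin for 24 h before harvest. Cells were stained with propidium iodide, and DNA content was analysed by flow cytometry. Cell-cycle phase populations, including sub-G1, are given as percentages.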

[6] = system: HCT-116; experiment: Cell cycle arrest in human HCT116 cells assessed as accumulation at sub-G1 phase at 25 uM after 24 hrs in presence of oxaliplatin propidium iodide staining based flow cytometry (reference value: 25.1%); assay type: functional; summary of the method: as §1
[7] = system: HCT-116; experiment: Cell cycle arrest in human HCT116 cells assessed as accumulation at S phase at 50 uM after 24 hrs propidium iodide staining based flow cytometry (reference value: 18%); assay type: functional; summary of the method: as §1
[8] = system: HCT-116; experiment: Cell cycle arrest in human HCT116 cells assessed as accumulation at G1/G0 phase at 25 uM after 24 hrs propidium iodide staining based flow cytometry (reference value: 42%); assay type: functional; summary of the method: as §1
[9] = Oral bioavailability in rat at 10 mg/kg; assay type: ADME, organism-based; conditions: in vivo
[10] = Half life in rat at 5 mg/kg, iv; assay type: ADME, organism-based; conditions: in vivo
[11] = system: RKO; experiment: Induction of apoptosis in human RKO cells assessed as live cells at 25 uM after 24 hrs by Annexin V/propidium iodide staining based flow cytometry (reference value: 82.4%); assay type: functional
[12] = Cmax in rat at 10 mg/kg, po; assay type: ADME, organism-based; design: dose 10 mg/kg, route oral; conditions: in vivo
Summary of the method: (§2)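 Male rats given a single dose, 5 mg/kg intravenously or 10 mg/kg orally. Plasma PK parameters were reported as mean ± SD: AUCt, AUC∞, Cmax, Tmax, T1/2, CL, Vss and oral bioavailability F.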

[13] = system: RKO; experiment: Induction of apoptosis in human RKO cells assessed as late apoptotic cells at 25 uM after 24 hrs in presence of oxaliplatin by Annexin V/propidium iodide staining based flow cytometry (reference value: 7.02%); assay type: functional
[14] = system: RKO; experiment: Induction of apoptosis in human RKO cells assessed as increase in Bax expression at 10 to 50 uM after 24 hrs by Western blot analysis; assay type: functional, cell-based
Summary of the method: (§3)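 HCT116 and RKO cells given a range of compound doses for 24 h; lysates probed by Western blot for apoptosis-related proteins (p53, BAX, BCLxL).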

[15] = Volume of distribution at steady state in rat at 5 mg/kg, iv; assay type: ADME, organism-based; conditions: in vivo, read-out: Vdss
[16] = target: UDP-glucuronosyltransferase 1A1 (Homo sapiens, UniProt P22309); experiment: Inhibition of UGT1A1 in human liver microsomes assessed as reduction in SN-38 glucuronidation by tandem mass spectrometry analysis; assay type: ADME
Sequence of UDP-glucuronosyltransferase 1A1 (P22309 whole entry): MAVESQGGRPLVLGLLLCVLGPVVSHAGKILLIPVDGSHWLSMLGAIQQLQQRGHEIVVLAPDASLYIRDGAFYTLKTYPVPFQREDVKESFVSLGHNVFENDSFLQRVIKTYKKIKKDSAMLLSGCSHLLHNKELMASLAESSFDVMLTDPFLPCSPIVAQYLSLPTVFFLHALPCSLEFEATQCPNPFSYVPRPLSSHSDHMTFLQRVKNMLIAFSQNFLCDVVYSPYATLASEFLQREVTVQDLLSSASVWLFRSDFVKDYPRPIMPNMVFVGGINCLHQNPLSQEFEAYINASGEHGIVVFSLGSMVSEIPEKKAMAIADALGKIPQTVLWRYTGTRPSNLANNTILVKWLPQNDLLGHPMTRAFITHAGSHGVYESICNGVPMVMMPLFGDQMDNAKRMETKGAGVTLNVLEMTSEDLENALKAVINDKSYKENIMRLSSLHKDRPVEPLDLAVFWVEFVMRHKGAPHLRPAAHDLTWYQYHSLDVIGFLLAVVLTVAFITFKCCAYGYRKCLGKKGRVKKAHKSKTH
Summary of the method: (§4)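 Pooled human liver microsomes; test compound at final 0–50 μM in a cocktail incubation with probe substrates: midazolam 1′-hydroxylation (CYP3A), SN-38 glucuronidation (UGT1A1), trifluoperazine N-glucuronidation (UGT1A4), mycophenolic acid glucuronidation (UGT1A9), naloxone 3-glucuronidation (UGT2B7). Metabolites measured by tandem MS; IC50 determined; duplicate.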

[17] = system: RKO; experiment: Induction of apoptosis in human RKO cells assessed as early apoptotic cells at 50 uM after 24 hrs by Annexin V/propidium iodide staining based flow cytometry (reference value: 9.62%); assay type: functional
[18] = target: Cytochrome P450 2C19 (Homo sapiens, UniProt P33261); experiment: Inhibition of CYP2C19 in human liver microsomes assessed as reduction in omeprazole hydroxylation by tandem mass spectrometry analysis; assay type: ADME
Sequence of Cytochrome P450 2C19 (P33261 whole entry): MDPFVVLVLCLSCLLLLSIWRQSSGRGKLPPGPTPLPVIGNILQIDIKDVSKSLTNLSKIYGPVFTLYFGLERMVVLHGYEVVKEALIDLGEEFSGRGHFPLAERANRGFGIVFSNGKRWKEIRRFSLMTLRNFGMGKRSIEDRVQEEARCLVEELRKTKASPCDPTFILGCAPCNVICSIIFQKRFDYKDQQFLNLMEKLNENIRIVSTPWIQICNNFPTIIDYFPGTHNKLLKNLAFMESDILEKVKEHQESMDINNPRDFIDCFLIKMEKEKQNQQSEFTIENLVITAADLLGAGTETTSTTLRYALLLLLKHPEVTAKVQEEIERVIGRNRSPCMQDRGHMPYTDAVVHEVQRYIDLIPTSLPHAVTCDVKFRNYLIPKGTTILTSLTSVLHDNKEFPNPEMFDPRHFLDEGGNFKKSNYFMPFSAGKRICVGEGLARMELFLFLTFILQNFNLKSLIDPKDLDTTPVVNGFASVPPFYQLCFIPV
Summary of the method: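 Pooled human liver microsomes incubated with compound at 0–50 μM final; CYP probe activities (phenacetin O-deethylation for 1A2, tolbutamide 4-hydroxylation for 2C9, omeprazole hydroxylation for 2C19, dextromethorphan O-demethylation for 2D6) run as a cocktail incubation and quantified by tandem MS; duplicates; IC50 derived.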

[19] = system: Mus musculus; experiment: Antiallergic activity in mouse model of IgE/antigen-stimulated passive cutaneous anaphylaxis assessed as Evans blue exudation at 50 mg/kg, ip administered as single dose for 1 hr treated at 24 hrs post anti-DNP IgE treatment followed by DNP-HSA/Evans blue addition and measured after 1 hr (reference value: 149 +/- 16.9 ug/ml); assay type: functional
[20] = target: Cellular tumor antigen p53 (Homo sapiens) (UniProt P04637); experiment: Induction of p53 phosphorylation at Ser-15 residue in human RKO cells after 24 hrs by Western blot analysis; assay type: cell-based; summary of the method: as §3
Sequence of Cellular tumor antigen p53 (Homo sapiens) (P04637 whole entry, looked up): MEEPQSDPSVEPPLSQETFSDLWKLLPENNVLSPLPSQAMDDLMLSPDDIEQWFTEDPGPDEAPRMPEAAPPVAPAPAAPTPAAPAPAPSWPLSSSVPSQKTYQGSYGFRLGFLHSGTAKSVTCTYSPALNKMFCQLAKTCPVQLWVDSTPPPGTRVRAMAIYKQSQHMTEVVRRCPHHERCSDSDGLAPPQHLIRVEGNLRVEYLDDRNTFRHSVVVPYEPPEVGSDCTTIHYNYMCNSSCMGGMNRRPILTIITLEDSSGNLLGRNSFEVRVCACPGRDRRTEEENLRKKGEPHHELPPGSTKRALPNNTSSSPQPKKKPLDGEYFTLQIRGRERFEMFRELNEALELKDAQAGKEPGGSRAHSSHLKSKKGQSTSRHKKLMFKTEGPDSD

[21] = system: RKO; experiment: Cell cycle arrest in human RKO cells assessed as accumulation at G2/M phase at 10 uM after 24 hrs propidium iodide staining based flow cytometry (reference value: 23.3%); assay type: functional; summary of the method: as §1
[22] = system: HCT-116; experiment: Induction of apoptosis in human HCT116 cells assessed as early apoptotic cells at 50 uM after 24 hrs by Annexin V/propidium iodide staining based flow cytometry (reference value: 4.36%); assay type: functional
[23] = system: HCT-116; experiment: Induction of apoptosis in human HCT116 cells assessed as necrotic cells at 10 uM after 24 hrs by Annexin V/propidium iodide staining based flow cytometry (reference value: 2.92%); assay type: functional
[24] = system: HCT-116; experiment: Induction of apoptosis in human HCT116 cells assessed as necrotic cells at 25 uM after 24 hrs in presence of oxaliplatin by Annexin V/propidium iodide staining based flow cytometry (reference value: 21.2%); assay type: functional
[25] = target: UDP-glucuronosyltransferase 1A4 (Homo sapiens, UniProt P22310); experiment: Inhibition of UGT1A4 in human liver microsomes assessed as reduction in trifluoperazine N-glucuronidation by tandem mass spectrometry analysis; assay type: ADME; summary of the method: as §4
Sequence of UDP-glucuronosyltransferase 1A4 (P22310 whole entry): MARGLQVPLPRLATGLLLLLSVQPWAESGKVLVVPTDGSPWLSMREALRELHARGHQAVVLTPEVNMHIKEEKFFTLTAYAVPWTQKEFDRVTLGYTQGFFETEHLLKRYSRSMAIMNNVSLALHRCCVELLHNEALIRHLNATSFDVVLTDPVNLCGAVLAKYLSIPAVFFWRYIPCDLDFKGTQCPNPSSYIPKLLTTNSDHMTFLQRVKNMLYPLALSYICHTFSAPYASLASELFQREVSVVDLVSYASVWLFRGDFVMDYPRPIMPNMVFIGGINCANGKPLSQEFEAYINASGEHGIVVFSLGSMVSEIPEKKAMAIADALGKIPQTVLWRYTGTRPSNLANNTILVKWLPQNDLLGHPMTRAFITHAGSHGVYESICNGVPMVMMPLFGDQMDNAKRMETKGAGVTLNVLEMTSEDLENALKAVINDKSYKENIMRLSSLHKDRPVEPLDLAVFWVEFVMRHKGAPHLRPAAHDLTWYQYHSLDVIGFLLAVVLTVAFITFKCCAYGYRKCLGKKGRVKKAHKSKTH

[26] = system: HCT-116; experiment: Cell cycle arrest in human HCT116 cells assessed as accumulation at sub-G1 phase at 25 uM after 24 hrs propidium iodide staining based flow cytometry (reference value: 17.8%); assay type: functional; summary of the method: as §1
[27] = system: HCT-116; experiment: Cell cycle arrest in human HCT116 cells assessed as accumulation at G2/M phase at 25 uM after 24 hrs propidium iodide staining based flow cytometry (reference value: 22.2%); assay type: functional; summary of the method: as §1
[28] = AUCt in rat at 5 mg/kg, iv; assay type: ADME, organism-based; conditions: in vivo; summary of the method: as §2
[29] = system: RKO; experiment: Induction of apoptosis in human RKO cells assessed as live cells at 50 uM after 24 hrs by Annexin V/propidium iodide staining based flow cytometry (reference value: 82.4%); assay type: functional

Cl.O=C1c2ccccc2C(=O)c2c1cccc2-c1cnn(C2CCNCC2)c1
OD [1]: 0.126
fold change (FC) [2]: 0.04
Activity [3]: 7.7%
Activity [4]: 44.6%
Activity [5]: 46.7%
Activity [6]: 36%
Activity [7]: 5.3%
Activity [8]: 19%
bioavailability [9]: 63.6%
half-life [10]: 7.06 h
Activity [11]: 36.7%
Cmax [12]: 0.565 µg/mL
Activity [13]: 33.8%
Activity [14]: Active
Vd [15]: 5.52 L/kg
IC50 [16]: > 50 µM
Activity [17]: 41.4%
IC50 [18]: 42.4 µM
Activity [19]: 49.9 µg/mL
Activity [20]: Dose-dependent effect
Activity [21]: 18.1%
Activity [22]: 4.1%
Activity [23]: 12.1%
Activity [24]: 25.9%
IC50 [25]: > 50 µM
Activity [26]: 32.5%
Activity [27]: 37.1%
AUC(0-t) [28]: 7.02 µg·h/mL
Activity [29]: 9.59%
